Data on 20 compounds can be found in ChEMBL document CHEMBL1125552, “Synthesis and biological evaluation of novel potent antagonists of the bombesin/gastrin releasing peptide receptor” (1992).

Common to all, as to type: functional
Assay [1] addresses Gastrin-releasing peptide receptor (Rattus norvegicus) (UniProt P52500). Put plainly: Tested for the inhibition of Bombesin-stimulated amylase release at 50 nM concentration in the presence of 0.2 nM of bombesin in rat pranceatic acini. The gist of the method: (§1)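 Dispersed rat pancreatic acini prepared by collagenase digestion (300 units/20 mL), washed through 4% BSA. Incubated 30 min at 37 °C under 100% oxygen in HEPES buffer (pH 7.4) with 0.5 mM CaCl₂, 1% albumin and trypsin inhibitor, with peptide plus 0.2 nM BN. Amylase (Phadebas test) released, as percent of initial acinar content, normalized to BN alone; triplicate measurements.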

The target is the same in assay [2]. Put plainly: Tested for the inhibition of Bombesin-stimulated amylase release in the presence of 0.2 nM of bombesin in rat pranceatic acini. Put shortly: as §1
Assay [3] has the same target. Put plainly: Tested for the inhibition of Bombesin-stimulated amylase release at 5 uM concentration in the presence of 0.2 nM of bombesin in rat pranceatic acini. The gist of the method:
as §1

For assay [4] the target is unchanged. Put plainly: Tested for the inhibition of bombesin-stimulated amylase release in rat pranceatic acini. Put shortly: as §1
Assay [5] has the same target. Put plainly: Tested for the inhibition of Bombesin-stimulated amylase release at 50 nM concentration in rat pranceatic acini. The gist of the method:
as §1

Assay [6] shares this target. Put plainly: Tested for the inhibition of Bombesin-stimulated amylase release at 5 uM concentration in rat pranceatic acini. Put shortly:
as §1

Where a SMILES comes first, the peptide text is derived from it. The star is where a group is joined. X1 = CSCC[C@H](NC[C@H](CC(C)C)N*)C(N)=O; X2 = CC(=O)NC[C@H](CC(C)C)N*; For = O=C*

Gastrin-releasing peptide receptor (Rattus norvegicus), sequence (P52500 whole entry): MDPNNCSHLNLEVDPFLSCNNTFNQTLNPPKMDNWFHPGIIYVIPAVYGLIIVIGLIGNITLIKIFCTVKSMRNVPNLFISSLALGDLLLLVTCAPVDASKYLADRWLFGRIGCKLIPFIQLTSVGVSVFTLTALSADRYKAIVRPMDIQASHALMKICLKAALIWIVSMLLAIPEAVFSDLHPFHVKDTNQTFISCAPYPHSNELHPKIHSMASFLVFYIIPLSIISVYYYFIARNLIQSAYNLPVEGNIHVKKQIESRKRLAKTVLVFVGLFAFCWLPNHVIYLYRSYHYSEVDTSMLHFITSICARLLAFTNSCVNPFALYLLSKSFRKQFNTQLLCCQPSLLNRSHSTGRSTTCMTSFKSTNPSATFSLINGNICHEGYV

Regarding `CC(=O)NC[C@H](CC(C)C)NC(=O)[C@H](Cc1c[nH]cn1)NC(=O)CNC(=O)[C@@H](NC(=O)[C@H](C)NC(=O)[C@H](Cc1c[nH]c2ccccc12)NC(=O)[C@H](CCC(N)=O)NC(=O)[C@H](N)Cc1ccccc1)C(C)C`, the Release was 10.3% in assay [1], 14.6% in assay [2], 3.6% in assay [3] and 3.3% in assay [4].

As for `CC(C)C[C@@H](CN[C@@H](CC(C)C)C(N)=O)NC(=O)[C@H](Cc1c[nH]cn1)NC(=O)CNC(=O)[C@@H](NC(=O)[C@H](C)NC(=O)[C@H](Cc1c[nH]c2ccccc12)NC(=O)[C@H](CCC(N)=O)NC(=O)[C@H](CC(N)=O)NC(=O)CNC(=O)[C@H](CC(C)C)NC(=O)[C@H](CCCN=C(N)N)NC(=O)[C@H](CCC(N)=O)NC(=O)[C@@H]1CCC(=O)N1)C(C)C`, the Release in assay [1] was found to be 11.6%; in assay [2], 17.4%; in assay [5], 3%; in assay [3], 6.2%; in assay [4], 2.8%; in assay [6], 2.7%.

`CC(=O)NC[C@H](CC(C)C)NC(=O)[C@H](Cc1c[nH]cn1)NC(=O)CNC(=O)[C@@H](NC(=O)[C@H](C)NC(=O)[C@H](Cc1c[nH]c2ccccc12)NC(=O)[C@H](Cc1c[nH]cn1)NC(=O)[C@@H](Cc1ccccc1)NC(C)=O)C(C)C`: the Release in assay [1] came to 16.7%; in assay [2] it was 20.2%; in assay [3] it was 3.7%; in assay [4], 2.9%; in assay [6] it was 3.6%.

As for `CC(=O)NC[C@H](CC(C)C)NC(=O)[C@H](Cc1c[nH]cn1)NC(=O)CNC(=O)[C@@H](NC(=O)[C@H](C)NC(=O)[C@H](Cc1c[nH]c2ccccc12)NC(=O)[C@H](Cc1c[nH]cn1)NC(=O)[C@@H](N)CCC(N)=O)C(C)C` (H-QHWAVGH-X2), the Release in assay [1] worked out at 14.5%; in assay [2], 14.4%; in assay [3], 8.2%; in assay [4] it was 3.6%; in assay [6] it was 3.6%.

On to `CC(=O)NC[C@H](CC(C)C)NC(=O)[C@H](Cc1c[nH]cn1)NC(=O)CNC(=O)[C@@H](NC(=O)[C@H](C)NC(=O)[C@H](Cc1cn(C=O)c2ccccc12)NC(=O)[C@H](Cc1c[nH]cn1)NC(=O)[C@H](CCC(N)=O)NC(C)=O)C(C)C` (Ac-QHW(For)AVGH-X2), for which the Release in assay [1] is 15.8%; in assay [2], 16%; in assay [3] it was 12.5%; in assay [4], 3.2%.

As for `CN[C@@H](Cc1ccccc1)C(=O)N[C@@H](Cc1c[nH]cn1)C(=O)N[C@@H](Cc1c[nH]c2ccccc12)C(=O)N[C@@H](C)C(=O)N[C@H](C(=O)NCC(=O)N[C@@H](Cc1c[nH]cn1)C(=O)N[C@@H](CC(C)C)CN(C=O)[C@@H](CCSC)C(N)=O)C(C)C`, the Release in assay [2] was found to be 9.4%; in assay [3], 9.9%; in assay [4], 3.5%; in assay [6] it was 9%.

As to `CN[C@H](Cc1ccccc1)C(=O)N[C@@H](Cc1c[nH]c2ccccc12)C(=O)N[C@@H](C)C(=O)N[C@H](C(=O)NCC(=O)N[C@@H](Cc1c[nH]cn1)C(=O)N[C@H](CN[C@@H](CCSC)C(N)=O)CC(C)C)C(C)C`, the Release in assay [1] was 16%; in assay [2], 21.2%; in assay [5], 7.2%; in assay [3], 14.3%; in assay [4] it was 6.4%; in assay [6] it was 12.2%.

Consider `CSCC[C@@H](C(N)=O)N(C=O)C[C@H](CC(C)C)NC(=O)[C@H](Cc1c[nH]cn1)NC(=O)CNC(=O)[C@@H](NC(=O)[C@H](C)NC(=O)[C@H](Cc1c[nH]c2ccccc12)NC(=O)[C@H](Cc1c[nH]cn1)NC(=O)[C@H](N)Cc1ccccc1)C(C)C`, for which the Release in assay [2] was 10.4%; in assay [3], 13%; in assay [4], 3.7%; in assay [6], 10.3%.

For the compound `CC(=O)NC[C@H](CC(C)C)NC(=O)[C@H](Cc1c[nH]cn1)NC(=O)CNC(=O)[C@@H](NC(=O)[C@H](C)NC(=O)[C@H](Cc1c[nH]c2ccccc12)NC(=O)[C@H](CCC(N)=O)NC(=O)[C@@H](Cc1ccccc1)NC(C)=O)C(C)C`, the Release in assay [1] was determined as 14.8%; in assay [2], 16.5%; in assay [3], 4.3%; in assay [4], 3%.

With `CC(=O)NC[C@H](CC(C)C)NC(=O)[C@H](Cc1c[nH]cn1)NC(=O)CNC(=O)[C@@H](NC(=O)[C@H](C)NC(=O)[C@H](Cc1cn(C=O)c2ccccc12)NC(=O)[C@H](Cc1c[nH]cn1)NC(=O)[C@H](N)Cc1ccccc1)C(C)C`, the Release in assay [1] was 16.2%; in assay [2], 20.3%; in assay [3], 4.8%; in assay [4], 3.2%; in assay [6] it was 3.1%.

Take `CSCC[C@H](NC[C@H](CC(C)C)NC(=O)[C@H](Cc1c[nH]cn1)NC(=O)CNC(=O)[C@@H](NC(=O)[C@H](C)NC(=O)[C@H](Cc1c[nH]c2ccccc12)NC(=O)[C@H](CC(N)=O)NC(=O)CN)C(C)C)C(N)=O`: the Release was 22.7% in assay [1]; 19.3% in assay [2]; 7.6% in assay [5]; 24.5% in assay [3]; 5.1% in assay [4]; 6.5% in assay [6].

For `CCCCC[C@H](CC(C)C)NC(=O)[C@H](Cc1c[nH]cn1)NC(=O)CNC(=O)[C@@H](NC(=O)[C@H](C)NC(=O)[C@H](Cc1c[nH]c2ccccc12)NC(=O)[C@@H](Cc1c[nH]cn1)NC(=O)C(C)(C)C)C(C)C`, the Release in assay [1] was 6.3%; in assay [2] it was 17.4%; in assay [5] it was 5.1%; in assay [3], 6.3%; in assay [4] it was 5.3%; in assay [6], 6%.

In the case of `CSCC[C@@H](C(N)=O)N(C=O)C[C@H](CC(C)C)NC(=O)[C@H](Cc1c[nH]cn1)NC(=O)CNC(=O)[C@@H](NC(=O)[C@H](C)NC(=O)[C@H](Cc1c[nH]c2ccccc12)NC(=O)[C@H](Cc1c[nH]cn1)NC(=O)[C@H](CC(N)=O)NC(=O)CN)C(C)C`, the Release came out at 9.4% in assay [2], 13.1% in assay [3], 3.5% in assay [4] and 9.2% in assay [6].

Turning to `CC(=O)NC[C@H](CC(C)C)NC(=O)[C@H](Cc1c[nH]cn1)NC(=O)CNC(=O)[C@@H](NC(=O)[C@H](C)NC(=O)[C@H](Cc1c[nH]c2ccccc12)NC(=O)[C@H](Cc1c[nH]cn1)NC(=O)[C@H](CCC(N)=O)NC(C)=O)C(C)C` (Ac-QHWAVGH-X2), the Release was 12.2% in assay [1]; 15.9% in assay [2]; 4% in assay [3]; 3.1% in assay [4]; 3.6% in assay [6].

In the case of `CN[C@H](Cc1ccccc1)C(=O)N[C@@H](Cc1c[nH]cn1)C(=O)N[C@@H](Cc1c[nH]c2ccccc12)C(=O)N[C@@H](C)C(=O)N[C@H](C(=O)NCC(=O)N[C@@H](Cc1c[nH]cn1)C(=O)N[C@@H](CC(C)C)CN(C=O)[C@@H](CCSC)C(N)=O)C(C)C`, the Release turned out to be 9.4% in assay [2], 12.9% in assay [3], 3.5% in assay [4] and 9.1% in assay [6].

Regarding `CSCC[C@@H](C(N)=O)N(C=O)C[C@H](CC(C)C)NC(=O)[C@H](Cc1c[nH]cn1)NC(=O)CNC(=O)[C@@H](NC(=O)[C@H](C)NC(=O)[C@H](Cc1c[nH]c2ccccc12)NC(=O)[C@H](Cc1c[nH]cn1)NC(=O)[C@@H](Cc1ccccc1)NC(=O)CN)C(C)C`, the Release in assay [2] turned out to be 10.4%; in assay [3] it was 11.6%; in assay [4] it was 3.7%; in assay [6] it was 13.3%.

As for `CC(=O)NC[C@H](CC(C)C)NC(=O)[C@H](Cc1c[nH]cn1)NC(=O)CNC(=O)[C@@H](NC(=O)[C@H](C)NC(=O)[C@H](Cc1c[nH]c2ccccc12)NC(=O)[C@H](Cc1c[nH]cn1)NC(=O)[C@H](N)Cc1ccccc1)C(C)C`, the Release was 9% in assay [1]; 15.7% in assay [2]; 3.4% in assay [3]; 3% in assay [4]; 3% in assay [6].

For the compound `CSCC[C@H](NC[C@H](CC(C)C)NC(=O)[C@H](Cc1c[nH]cn1)NC(=O)CNC(=O)[C@@H](NC(=O)[C@H](C)NC(=O)[C@H](Cc1c[nH]c2ccccc12)NC(C)=O)C(C)C)C(N)=O` (Ac-WAVGH-X1), the Release stood at 17.9% in assay [1]; 17.8% in assay [2]; 4.7% in assay [5]; 16.1% in assay [3]; 4.8% in assay [4]; 4.7% in assay [6].

Consider `CSCC[C@H](NC[C@H](CC(C)C)NC(=O)[C@H](Cc1c[nH]cn1)NC(=O)CNC(=O)[C@@H](NC(=O)[C@H](C)NC(=O)[C@H](Cc1c[nH]c2ccccc12)NC(=O)[C@H](N)Cc1ccccc1)C(C)C)C(N)=O`, for which the Release was 19.6% in assay [1]; 18.3% in assay [2]; 5.3% in assay [5]; 13.1% in assay [3]; 5.3% in assay [4]; 5.7% in assay [6].

`CSCC[C@H](NC[C@H](CC(C)C)NC(=O)[C@H](Cc1c[nH]cn1)NC(=O)CNC(=O)[C@@H](NC(=O)[C@H](C)NC(=O)[C@@H](N)Cc1c[nH]c2ccccc12)C(C)C)C(N)=O` (H-WAVGH-X1): the Release in assay [1] was 20.8%; in assay [2] it was 17.6%; in assay [5], 5.4%; in assay [3] it was 18.1%; in assay [4], 4.9%; in assay [6] it was 5.3%.
